Assay results from different studies.
Compare with care: the assays were run in different laboratories.
Read-out: metabolic stability
Medium: liver microsomes

Structure (SMILES) | test system | conditions | microsomal CLint [µL/min/mg]
CC1=C(C(N)=O)C(=O)/C(=C\c2cc(C)n(-c3ccccc3C(F)(F)F)c2C)N1 | mouse | 1 µM | 93
CCOC(=O)c1c(-c2cccc(Oc3ccccc3)c2)[nH]c2cc(OC)ccc2c1=O | female CD-1 mouse | 19.8 µM, pH 7.4 | > 15
CCOC(=O)C1=C(C)N/C(=C/c2cc(CC)n(-c3ccccc3C(F)(F)F)c2CC)C1=O | mouse | 1 µM | 143
Cc1cc(Nc2ccc(S(F)(F)(F)(F)F)cc2)n2ccnc2n1 | mouse | – | 30
c1ccc(C2CCN(c3nc(-c4cnn5cccnc45)nc4ccccc34)C2)nc1 (stereo not shown) | mouse | – | 153
COc1cc2[nH]c(-c3cccc(Oc4ccccc4)c3)c(C(=O)OCCCN3CCOCC3)c(=O)c2cc1F | female CD-1 mouse | 19.8 µM, pH 7.4 | > 15
Cc1cccc(N2CCN(c3nc(-c4ccccn4)nc4ccccc34)CC2)n1 | mouse | – | 513
O=C(Nc1ccc2c(c1)B(O)OC2)Nc1ccc(F)c(C(F)(F)F)c1 | mouse | – | 34
CCC(F)(F)c1nc2nc(C)cc(Nc3ccc(S(F)(F)(F)(F)F)cc3)n2n1 | mouse | 1 µM, pH 7.4 | < 10
CCOc1ccc2ccc(=O)oc2c1 | mouse | 1 µM, pH 7.4 | 522
Clc1ccc(COc2cncc(-c3cnn(C4CCNCC4)c3)c2)c(Cl)c1 | mouse | – | 28.9
O=C(C1CCSCC1)N1CC(=O)N2CCc3ccccc3[C@@H]2C1 | mouse | 0.1 µM, pH 7.4 | 324
N#CC1CCCN(c2nc(-c3ccccn3)nc3ccccc23)C1 (stereo not shown) | mouse | – | 93
Cc1cc(Nc2ccc(C(F)(F)F)cc2)n2nc(C(C)(F)F)nc2n1 | mouse | 1 µM, pH 7.4 | < 10
Oc1ccc(-c2nc(N3CCC(c4ccccn4)C3)c3ccccc3n2)cc1 (stereo not shown) | mouse | – | 388
Cc1cc(Nc2ccc(S(F)(F)(F)(F)F)cc2)n2nc(C(C)(F)F)nc2n1 | mouse | 1 µM, pH 7.4 | < 10
CCOC(=O)c1c(-c2cccc(Oc3ccccc3)c2)[nH]c2cc(OC)c(F)cc2c1=O | female CD-1 mouse | 19.8 µM, pH 7.4 | > 15
O=C(Nc1ccnc(C(F)(F)F)c1)Nc1cccc2c1OC(F)(F)O2 | mouse | – | 92
c1ccc(CN2CCN(c3nc(-c4ccccn4)nc4ccccc34)CC2)cc1 | mouse | – | 393
